Assay results taken from the M2OR odorant receptor database.

Legend:
Conditions in all cases: stereoisomer not certain
OR1N1 (Homo sapiens) = biological target: T1, OR1N1 (Homo sapiens) (UniProt Q8NGS0)
T1 sequence (whole entry): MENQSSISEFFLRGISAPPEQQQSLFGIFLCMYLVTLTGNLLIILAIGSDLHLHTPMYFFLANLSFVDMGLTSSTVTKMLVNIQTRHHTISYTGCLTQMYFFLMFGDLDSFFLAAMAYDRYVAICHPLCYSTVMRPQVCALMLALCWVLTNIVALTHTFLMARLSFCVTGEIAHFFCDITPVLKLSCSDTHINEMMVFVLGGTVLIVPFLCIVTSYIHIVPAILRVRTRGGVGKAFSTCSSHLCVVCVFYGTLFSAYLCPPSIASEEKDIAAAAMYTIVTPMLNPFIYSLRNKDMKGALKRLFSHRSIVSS
Summary of the method: (§1)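 Whether a receptor–molecule pair is responsive (active) rests on the original authors' judgment that its measured signal was statistically different from baseline. Pairs without that judgment are non-responsive (inactive). Sources used varied assay methods, commonly transient luciferase assays in mammalian cell lines.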

OR1N2 = tested on: OR1N2
Summary of the method: as §1

OR1P1 (Homo sapiens) = OR1P1 (Homo sapiens) (UniProt Q8NH06)
Summary of the method: as §1

OR1Q1 (Homo sapiens) = OR1Q1 (Homo sapiens) (UniProt Q15612)
Summary of the method: as §1

OR1S1 (Homo sapiens) = OR1S1 (Homo sapiens) (UniProt Q8NH92)
Summary of the method: as §1

OR1S2 (Homo sapiens) = OR1S2 (Homo sapiens) (UniProt Q8NGQ3)
Summary of the method: as §1

OR1N2 W37R = tested on: OR1N2 W37R
Summary of the method: as §1

OR1Q1 = tested on: OR1Q1
Summary of the method: as §1

OR1S2 E17G = tested on: OR1S2 E17G
Summary of the method: as §1

OR1S2 V225T G240R = tested on: OR1S2 V225T G240R
Summary of the method: as §1

Measured: odorant receptor agonist call;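 note: active if original authors judged signal statistically different from baseline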

OR1Q1 (Homo sapiens), sequence (Q15612 whole entry): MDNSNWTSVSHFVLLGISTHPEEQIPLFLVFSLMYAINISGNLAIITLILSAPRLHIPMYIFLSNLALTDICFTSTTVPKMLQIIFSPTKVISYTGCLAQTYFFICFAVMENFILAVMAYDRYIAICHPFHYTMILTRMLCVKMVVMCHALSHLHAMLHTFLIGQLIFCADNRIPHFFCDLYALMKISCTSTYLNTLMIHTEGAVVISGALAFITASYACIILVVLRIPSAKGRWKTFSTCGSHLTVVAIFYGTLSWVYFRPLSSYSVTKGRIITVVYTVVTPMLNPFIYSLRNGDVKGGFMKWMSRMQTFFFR
OR1S1 (Homo sapiens), sequence (Q8NH92 whole entry): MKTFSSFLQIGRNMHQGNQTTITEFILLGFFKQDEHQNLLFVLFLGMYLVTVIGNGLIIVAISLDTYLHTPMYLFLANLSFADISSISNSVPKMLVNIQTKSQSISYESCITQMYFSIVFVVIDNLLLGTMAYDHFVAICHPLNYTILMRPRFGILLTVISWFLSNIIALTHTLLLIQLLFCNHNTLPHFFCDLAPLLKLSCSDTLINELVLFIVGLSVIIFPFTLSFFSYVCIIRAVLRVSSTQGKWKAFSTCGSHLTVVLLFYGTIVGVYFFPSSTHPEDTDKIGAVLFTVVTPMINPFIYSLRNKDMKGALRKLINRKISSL
OR1N2, sequence (as listed by the source): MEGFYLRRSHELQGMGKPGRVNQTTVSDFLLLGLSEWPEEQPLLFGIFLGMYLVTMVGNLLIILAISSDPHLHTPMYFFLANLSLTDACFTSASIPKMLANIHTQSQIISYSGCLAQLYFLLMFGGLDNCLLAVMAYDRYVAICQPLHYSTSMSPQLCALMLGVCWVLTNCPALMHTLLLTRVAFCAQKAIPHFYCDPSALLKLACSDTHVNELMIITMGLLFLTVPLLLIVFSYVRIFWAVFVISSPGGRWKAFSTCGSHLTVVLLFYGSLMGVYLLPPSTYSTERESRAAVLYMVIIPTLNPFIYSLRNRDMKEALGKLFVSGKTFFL
OR1S2 (Homo sapiens), sequence (Q8NGQ3 whole entry): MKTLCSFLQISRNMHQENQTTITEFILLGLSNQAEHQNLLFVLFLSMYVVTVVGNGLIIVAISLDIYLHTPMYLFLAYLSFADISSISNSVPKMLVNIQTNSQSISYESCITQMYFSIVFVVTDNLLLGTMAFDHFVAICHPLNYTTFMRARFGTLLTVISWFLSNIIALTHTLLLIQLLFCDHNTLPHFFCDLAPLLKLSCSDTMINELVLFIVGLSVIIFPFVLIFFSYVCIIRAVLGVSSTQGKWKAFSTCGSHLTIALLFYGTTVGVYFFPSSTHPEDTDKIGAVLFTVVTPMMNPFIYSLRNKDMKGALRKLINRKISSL
OR1S2 E17G, sequence (as listed by the source, stated change not applied): as the sequence (Q8NGQ3 whole entry) above, with E17G counted along it
OR1P1 (Homo sapiens), sequence (Q8NH06 whole entry K185A): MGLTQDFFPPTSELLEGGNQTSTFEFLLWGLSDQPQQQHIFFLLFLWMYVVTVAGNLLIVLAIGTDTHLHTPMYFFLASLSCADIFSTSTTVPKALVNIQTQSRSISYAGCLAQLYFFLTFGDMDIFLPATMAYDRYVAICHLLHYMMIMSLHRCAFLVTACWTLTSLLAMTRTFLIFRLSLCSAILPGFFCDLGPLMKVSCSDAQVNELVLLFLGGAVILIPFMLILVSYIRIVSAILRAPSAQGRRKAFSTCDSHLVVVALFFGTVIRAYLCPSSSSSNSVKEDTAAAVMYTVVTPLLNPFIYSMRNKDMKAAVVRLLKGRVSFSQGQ
OR1Q1, sequence (as listed by the source): as the sequence (Q15612 whole entry) above, with Q24R, I163M counted along it
OR1N2 W37R, sequence (as listed by the source, stated change not applied): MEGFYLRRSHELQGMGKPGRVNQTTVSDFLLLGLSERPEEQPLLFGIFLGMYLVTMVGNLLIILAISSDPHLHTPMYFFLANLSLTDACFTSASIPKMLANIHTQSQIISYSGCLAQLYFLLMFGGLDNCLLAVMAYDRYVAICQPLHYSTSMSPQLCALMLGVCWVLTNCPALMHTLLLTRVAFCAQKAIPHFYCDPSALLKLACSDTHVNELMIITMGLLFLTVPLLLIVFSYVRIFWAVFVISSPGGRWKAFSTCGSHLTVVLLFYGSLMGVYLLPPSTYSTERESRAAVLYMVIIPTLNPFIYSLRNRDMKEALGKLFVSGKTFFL

c1ccncc1
inactive: OR1N1 (Homo sapiens)

Cc1c([N+](=O)[O-])c(C)c([N+](=O)[O-])c(C(C)(C)C)c1[N+](=O)[O-]
inactive: OR1N1 (Homo sapiens) | OR1N2 | OR1P1 (Homo sapiens) | OR1Q1 (Homo sapiens) | OR1S1 (Homo sapiens) | OR1S2 (Homo sapiens)

C=CCOC(=O)Cc1ccccc1
inactive: OR1N1 (Homo sapiens) | OR1N2 W37R | OR1N2 | OR1Q1 (Homo sapiens) | OR1Q1 | OR1S1 (Homo sapiens) | OR1S2 (Homo sapiens) | OR1S2 E17G | OR1S2 V225T G240R
